Activity calls are given as the source filed them. The rule behind the calls is not given here.
How the values were obtained:
[1] = molecular target: T1, Estrogen receptor (Homo sapiens) (UniProt P03372); experiment: Antagonistic activity at estrogen receptor in human MCF7 cells assessed as suppression of PDZK1 expression 10^-8 to 10^-7 M measured after 48 hrs by real-time PCR analysis; assay type: cell-based
T1 sequence (whole entry): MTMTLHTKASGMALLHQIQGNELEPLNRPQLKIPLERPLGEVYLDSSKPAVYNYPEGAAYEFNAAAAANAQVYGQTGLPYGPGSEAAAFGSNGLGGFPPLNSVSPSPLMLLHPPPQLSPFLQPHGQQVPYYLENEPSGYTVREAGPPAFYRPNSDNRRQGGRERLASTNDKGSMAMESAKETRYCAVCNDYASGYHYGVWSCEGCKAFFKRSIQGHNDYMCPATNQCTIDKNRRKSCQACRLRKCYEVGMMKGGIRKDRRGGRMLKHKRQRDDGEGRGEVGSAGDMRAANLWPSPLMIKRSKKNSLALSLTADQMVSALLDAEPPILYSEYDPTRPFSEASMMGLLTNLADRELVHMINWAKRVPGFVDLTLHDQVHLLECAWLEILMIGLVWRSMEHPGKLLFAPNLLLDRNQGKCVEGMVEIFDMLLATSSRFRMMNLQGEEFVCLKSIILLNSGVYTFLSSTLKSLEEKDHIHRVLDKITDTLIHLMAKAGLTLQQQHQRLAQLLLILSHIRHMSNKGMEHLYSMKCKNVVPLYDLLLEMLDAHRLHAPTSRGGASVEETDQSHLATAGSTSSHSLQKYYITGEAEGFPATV
How it was run: (§1)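 MCF-7 cells were seeded in DMEM with 5% FBS, then switched to phenol red-free DMEM with 5% charcoal-stripped FBS for 48 h. They were treated 48 h with vehicle, E2, or test compound + E2. Expression was measured by real-time PCR, with fold change calculated by 2^−ΔΔCt normalized to five reference genes (18S rRNA, HPRT1, RPL13A, GAPDH, ACTB).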

[2] = Cmax in C57BL/6 mouse at 8.3 mg/kg administered through oral gavage by HPLC-MS/MS analysis; assay type: ADME, organism-based; set-up: dose 8.3 mg/kg, route oral; conditions: in vivo
How it was run: (§2)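 Female C57BL/6 mice, n = 5, given a single 8.3 mg/kg oral gavage in PBS/ethanol. Orbital sinus blood was drawn into EDTA at 1, 3, 6, 24 and 48 h, with each group sampled once. Analysis by UPLC-MS/MS on a C18 column with a water/acetonitrile 0.05% formic acid gradient.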

[3] = molecular target: T1, Estrogen receptor (Homo sapiens); experiment: Antagonistic activity at estrogen receptor in human MCF7 cells assessed as suppression of EGR3 expression at 10^-8 to 10^-7 M measured after 48 hrs by real-time PCR analysis; assay type: cell-based; how it was run: as §1
T47D [4] = experiment: Antiproliferative activity against human tamoxifen-resistant T47D cells over-expressing PKC-alpha after 5 days by coulter counter analysis; assay type: functional, cell-based; conditions: 120 h
How it was run: (§3)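 Cells plated at 50000/well in 5% FBS phenol red-free DMEM; treated with six concentrations from 10−10 to 10−5 M for 5 days, DMSO vehicle controls. Viable cells counted by Coulter counter; survival ratio = treated/vehicle viable cells (control 100%). IC50 derived from dose–response curves. Cultures at 37 °C, 5% CO2.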

[5] = molecular target: T1, Estrogen receptor (Homo sapiens); experiment: Antagonistic activity at estrogen receptor in human MCF7 cells assessed as suppression of TFF1 expression 10^-8 to 10^-7 M measured after 48 hrs by real-time PCR analysis; assay type: cell-based; how it was run: as §1
[6] = molecular target: T1, Estrogen receptor (Homo sapiens); experiment: Antagonistic activity at estrogen receptor in human MCF7 cells assessed as suppression of WISP1 expression 10^-8 to 10^-7 M measured after 48 hrs by real-time PCR analysis; assay type: cell-based; how it was run: as §1
Estrogen receptor [7] = molecular target: T2, Estrogen receptor (Homo sapiens, UniProt P03372); experiment: Displacement of fluoromone ligand from recombinant ER-alpha (unknown origin) by LanthaScreen TR-FRET assay
T2 sequence (P03372 whole entry): T1 sequence (whole entry)
How it was run: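 Competitive TR-FRET binding with recombinant ERα, in which test compound displaces a fluormone tracer. Six to ten concentrations spanning the IC50 were tested in quadruplicate, and IC50 was taken from the competition curves.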

MCF7 [8] = experiment: Antiproliferative activity against human tamoxifen-resistant MCF7 cells after 5 days by coulter counter analysis; assay type: functional, cell-based; conditions: MCF7, 120 h
How it was run: (§4)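 Cells were plated at 50000/well in 5% FBS phenol red-free DMEM. The tamoxifen-resistant line came from prolonged 4-hydroxytamoxifen exposure of MCF-7. Cells were treated 5 days at six concentrations from 10−10 to 10−5 M, with DMSO vehicle. Viable cells were counted by Coulter counter, survival expressed relative to vehicle, and IC50 taken from dose-response curves.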

[9] = molecular target: T1, Estrogen receptor (Homo sapiens); experiment: Antiestrogenic activity at estrogen receptor in human T47D-KBluc cells assessed as inhibition of estradiol activity by luciferase reporter gene assay relative to estradiol control; assay type: cell-based
How it was run: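 T47D-kb-Luc cells stably carry an ERE-driven firefly luciferase. Antagonism was read as inhibition of the signal induced by 0.01 nM estradiol, testing 0.1, 1 and 10 nM. Luminescence was normalized to the estradiol control, run in quadruplicate in at least three separate experiments, and given as mean ± SD.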

[10] = AUC in C57BL/6 mouse at 8.3 mg/kg administered through oral gavage by HPLC-MS/MS analysis; assay type: ADME, organism-based; conditions: in vivo; how it was run: as §2
Estrogen receptor [11] = molecular target: T2, Estrogen receptor; experiment: (§5) Downregulation of ER-alpha expression in human T47D cells measured after 5 days by Western blot analysis; assay type: cell-based
[12] = molecular target: T1, Estrogen receptor (Homo sapiens); experiment: as §5; assay type: cell-based
Estrogen receptor [13] = molecular target: T2, Estrogen receptor; experiment: (§6) Downregulation of ER-alpha expression in human tamoxifen-resistant T47D cells over-expressing PKC-alpha measured after 5 days by Western blot analysis; assay type: cell-based
[14] = molecular target: T1, Estrogen receptor (Homo sapiens); experiment: as §6; assay type: cell-based
T47D [15] = experiment: Antiproliferative activity against human T47D cells after 5 days by coulter counter analysis; assay type: functional, cell-based; conditions: 120 h; how it was run: as §3
MCF7 [16] = experiment: Antiproliferative activity against human MCF7 cells after 5 days by coulter counter analysis; assay type: functional, cell-based; conditions: MCF7, 120 h; how it was run: as §4
[17] = Half life in C57BL/6 mouse at 8.3 mg/kg administered through oral gavage by HPLC-MS/MS analysis; assay type: ADME, organism-based; conditions: in vivo; how it was run: as §2
[18] = molecular target: T1, Estrogen receptor (Homo sapiens); experiment: Antagonistic activity at estrogen receptor in human MCF7 cells assessed as suppression of PGR expression 10^-8 to 10^-7 M measured after 48 hrs by real-time PCR analysis; assay type: cell-based; how it was run: as §1
[19] = Cmax in C57BL/6 mouse at 8.3 mg/kg, sc by HPLC-MS/MS analysis; assay type: ADME, organism-based; set-up: dose 8.3 mg/kg, route subcutaneous; conditions: in vivo
[20] = Half life in C57BL/6 mouse at 8.3 mg/kg, sc by HPLC-MS/MS analysis; assay type: ADME, organism-based; conditions: in vivo
[21] = AUC in C57BL/6 mouse at 8.3 mg/kg, sc by HPLC-MS/MS analysis; assay type: ADME, organism-based; conditions: in vivo

Row | Compound | IC50 (T47D [4]) [nM] | IC50 (MCF7 [8]) [nM] | inhibition [9] | inhibition [12] | inhibition [14] | IC50 (T47D [15]) [nM] | IC50 (MCF7 [16]) [nM] | other results
1 | C[C@]12CC[C@@H]3c4ccc(B(O)O)cc4C[C@@H](CCCCCCCCC[S+]([O-])CCCC(F)(F)C(F)(F)F)[C@H]3[C@@H]1CC[C@@H]2O (stereo not given in full) [ZB-716] | 37 | 69 | Dose-dependent effect | Dose-dependent effect | Dose-dependent effect | 6.1 | 3.2 | inhibition [1]: Active; Cmax [2]: 169.8 ng/mL; inhibition [3]: Active; inhibition [5]: Active; inhibition [6]: Active; IC50 (Estrogen receptor [7]): 4.1 nM; AUC [10]: 2547.1 ng·h/mL; IC50 (Estrogen receptor [11]): 7.8 nM; IC50 (Estrogen receptor [13]): 12.7 nM; t1/2 [17]: 23.5 h; inhibition [18]: Active
2 | CC/C(=C(\c1ccc(O)cc1)c1ccc(OCCN(C)C)cc1)c1ccccc1 [AFIMOXIFENE] | 540 | – | – | – | – | 24 | – | –
3 | C[C@]12CC[C@@H]3c4ccc(O)cc4C[C@@H](CCCCCCCCC[S+]([O-])CCCC(F)(F)C(F)(F)F)[C@H]3[C@@H]1CC[C@@H]2O (stereo not given in full) [FULVESTRANT] | 42 | 44 | Dose-dependent effect | Dose-dependent effect | Dose-dependent effect | 1.2 | 1.5 | Cmax [19]: 15.2 ng/mL; half-life [20]: 14 h; AUC [21]: 158 ng·h/mL

Source: ChEMBL document CHEMBL4428065, “Fulvestrant-3 Boronic Acid (ZB716): An Orally Bioavailable Selective Estrogen Receptor Downregulator (SERD)” (J Med Chem, 2016)
